SIAE inh – human SIAE inhibition, primary screen | actives 0.69% (n = 370,000) | inhibition, % at 9.66 µM | SIAE FP-Rh probe binding, fluorescence polarization;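 active = inhibition above a cutoff: mean of compounds within the control limits plus 3 SD of those, cut at about 17% in these data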;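 also: 0% = plate median of compound wells and 100% = probe without SIAE protein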
TCR CD3 inh – inhibitors of human TCR-CD3 interaction; TAMRA-labeled TCR probe fluorescence, biochemical; inhibition, % at 9.4 µM; actives 0.37% (n = 360,000); AID 651800;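 also: recombinant mutant TCR 2C K166C tagged with TAMRA read by polarization; 0% = receptor in buffer alone and 100% = receptor with positive control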
HTRA1 inh – blocks human HTRA1 serine peptidase; recombinant HTRA1, FP-rhodamine activity-based probe, fluorescence polarization; Q92743; actives 0.5% (n = 340,000); AID 504803; inhibition, % at 5.96 µM; in the data active = inhibition above about 36%;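 also: 0% = enzyme with DMSO and 100% = wells lacking enzyme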
DAGLB inhibitor – diacylglycerol lipase beta (human) inhibition. Q8NCG7. inhibition, % at 5.17 µM. actives 0.059% (n = 340,000). HEK293T DAGLB membrane lysate, EnzChek fluorogenic substrate. AID 504411; in the data active = inhibition above about 34%;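 also: 0% = enzyme with vehicle and 100% = wells lacking enzyme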
Target sequence (Q8NCG7 whole entry, looked up): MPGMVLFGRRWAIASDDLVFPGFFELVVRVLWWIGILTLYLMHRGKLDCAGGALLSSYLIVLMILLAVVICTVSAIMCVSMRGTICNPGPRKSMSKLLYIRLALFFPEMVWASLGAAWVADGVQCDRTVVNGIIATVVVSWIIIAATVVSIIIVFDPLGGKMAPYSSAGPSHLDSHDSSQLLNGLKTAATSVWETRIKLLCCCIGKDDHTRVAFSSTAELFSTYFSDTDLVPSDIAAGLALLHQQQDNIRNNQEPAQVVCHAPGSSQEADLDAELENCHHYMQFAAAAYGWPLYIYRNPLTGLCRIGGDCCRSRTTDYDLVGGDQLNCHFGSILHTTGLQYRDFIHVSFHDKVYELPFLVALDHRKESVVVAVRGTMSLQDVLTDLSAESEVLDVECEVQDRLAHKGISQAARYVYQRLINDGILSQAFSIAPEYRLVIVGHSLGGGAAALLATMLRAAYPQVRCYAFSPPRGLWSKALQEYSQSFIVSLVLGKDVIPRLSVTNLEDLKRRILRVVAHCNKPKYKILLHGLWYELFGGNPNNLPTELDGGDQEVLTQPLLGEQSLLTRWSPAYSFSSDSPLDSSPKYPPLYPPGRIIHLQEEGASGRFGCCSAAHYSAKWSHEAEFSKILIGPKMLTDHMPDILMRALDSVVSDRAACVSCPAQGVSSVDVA
ABHD4 inh – inhibitors of mouse ABHD4. Q8VD66. purified mABHD4, FP-Rh probe fluorescence polarization. inhibition, % at 8.92 µM. actives 0.54% (n = 370,000);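 active = inhibition exceeding the mean over every tested compound plus 3 SD, cut at about 30% in these data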;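 also: 0% = plate median of compound wells and 100% = S159A mutant with DMSO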
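Assay system: mouse ABHD4 enzyme, wild type / Also added: fluorescent activity-based probe FP-Rh / Doses: single nominal dose of 8.92 µM, 0.89% DMSO final / Timing: 45 min compound pre-incubation plus 60 min probe step, 25 °C / Signal: FP readout, ex 525 nm / em 598 nm / Control set: S159A mutant/DMSO as 100%, compound-well median as 0%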
HTRA1 inh conf – confirmation of human HTRA1 inhibitors; shares compounds with HTRA1 inh; recombinant HTRA1, FP-rhodamine activity-based probe, fluorescence polarization; inhibition, % at 5.96 µM; actives 66% (n = 1,600); AID 540248;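 active = mean inhibition over three repeats above a set limit taken from the earlier primary screen, cut at about 37% in these data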;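 also: 0% = HTRA1 with DMSO and 100% = wells lacking HTRA1; inhibitors block probe binding so polarization drops and inhibition rises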
BSA TAMRA ctr – interferes with TAMRA-BSA probe, flagging TCR-CD3 hits | TAMRA-labeled BSA probe fluorescence counterscreen | actives 10% (n = 1,200) | shares compounds with TCR CD3 inh | inhibition, % at 9.4 µM; in the data active = inhibition above about 23%;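 also: 0% = buffer low control and 100% = reference high control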
TCR-CD3 inh conf – confirmation of human TCR-CD3 interaction inhibitors; TAMRA-labeled TCR probe fluorescence binding assay; actives 48% (n = 1,200); inhibition, % at 9.4 µM; AID 652036; shares compounds with TCR CD3 inh
ABHD4 confirm – confirmation of mouse ABHD4 inhibitors; purified mABHD4, FP-Rh probe fluorescence polarization; shares compounds with ABHD4 inh; AID 720658; actives 55% (n = 1,800); inhibition, % at 8.92 µM;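 active = mean inhibition across replicates above the hit cutoff set in the primary screen, cut at about 30% in these data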;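 also: 0% = wild-type ABHD4 with DMSO and 100% = catalytically dead S159A mutant with DMSO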
SIAE confirm – confirmation of human SIAE inhibitors; SIAE FP-Rh activity-based probe, fluorescence polarization; shares compounds with SIAE inh; actives 13% (n = 2,300); inhibition, % at 9.66 µM; AID 1117263;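 active = mean inhibition of the replicates above the hit cutoff set in the primary screen, cut at about 17% in these data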;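 also: 0% = SIAE with DMSO and probe and 100% = probe without SIAE; inhibitors lower polarization as more probe stays unbound to SIAE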
Starred values were filed as active, the others as inactive. The list is not random: actives were taken first. Their share in the collection is about 1.6%. Rule as the data show it, unless noted: active = inhibition above about 19%; inactive = the rest.

Screening C[n+]1c2ccccc2nc2ccc(NCCO)cc21 returned SIAE inh 60*, TCR CD3 inh 196*, HTRA1 inh 86*, DAGLB inhibitor 1, ABHD4 inh 97*, HTRA1 inh conf 86*, BSA TAMRA ctr 177*, TCR-CD3 inh conf 139*, ABHD4 confirm 63* and SIAE confirm 68*.
CNc1ccc2nc3ccccc3[n+](C)c2c1 was read as SIAE inh 108*, TCR CD3 inh active, HTRA1 inh 115*, DAGLB inhibitor 4, ABHD4 inh 119*, HTRA1 inh conf 101*, BSA TAMRA ctr active, TCR-CD3 inh conf 184*, ABHD4 confirm 101* and SIAE confirm 113*.
O=C(NC(CCC(O)CO)P(=O)(Oc1ccccc1)Oc1ccccc1)OCc1ccccc1 (centres undefined) was read as SIAE inh -4 and ABHD4 inh 3.
c1ccc(-c2nc3ccccc3nc2-c2ccc(CN3CCC(n4nnc5ccccc54)CC3)cc2)cc1 was read as SIAE inh -11, TCR CD3 inh 2 and ABHD4 inh -14.
CN(C)C1C(=O)C(C(N)=O)=C(O)C2(O)C(=O)C3=C(O)c4c(O)cccc4C(C)(O)C3C(O)C12 (centres undefined) was read as SIAE inh 12, TCR CD3 inh 25*, HTRA1 inh 56*, DAGLB inhibitor 2, ABHD4 inh 67*, HTRA1 inh conf 8, BSA TAMRA ctr -1, TCR-CD3 inh conf 7 and ABHD4 confirm 18.
O=P(Oc1ccccc1)(Oc1ccccc1)C(O)c1ccc(Cl)cc1 (centres undefined) was read as SIAE inh 1, TCR CD3 inh 3, HTRA1 inh -8, DAGLB inhibitor 21, ABHD4 inh 32* and ABHD4 confirm 16.
For O=c1c2ccccc2nc(/C=C/c2ccc3c(c2)OCO3)n1-c1ccccc1 the results were SIAE inh -1, TCR CD3 inh -10, HTRA1 inh -5, DAGLB inhibitor -1 and ABHD4 inh -8.
For CC1(O)CCC2C3CCC4=CC(=O)CCC4=C3C=CC21C (centres undefined) the results were SIAE inh 19*, TCR CD3 inh 5, HTRA1 inh -4, DAGLB inhibitor -2, ABHD4 inh -3 and SIAE confirm 0.
CCCCCCCSc1cc(OC)c(CCN(C)C)cc1OC was read as SIAE inh 7, TCR CD3 inh 9, HTRA1 inh 21, DAGLB inhibitor 4, ABHD4 inh 32* and ABHD4 confirm 35*.
Screening C[C@]12CC[C@H]3[C@@H](CCC4=CC(=O)CC[C@@H]43)[C@@H]1CC[C@@H]2O returned SIAE inh -2, TCR CD3 inh -4, HTRA1 inh -4, DAGLB inhibitor 0 and ABHD4 inh -4.
Screening CN(C)c1ccc(C=C2C(=O)NC(=O)NC2=O)cc1 returned SIAE inh 1, TCR CD3 inh -3, HTRA1 inh -1, DAGLB inhibitor 0 and ABHD4 inh 1.
COc1ccc2c(c1)c(C(=O)O)c(C)n2CC(C)C was read as SIAE inh -9, TCR CD3 inh 9, HTRA1 inh -2, DAGLB inhibitor 2 and ABHD4 inh 9.
Screening COC(=O)C1=C(c2ccc(OCc3ccccc3)cc2)C[C@@H]2CC[C@H]1N2C(=O)NCc1ccc([N+](=O)[O-])cc1 returned SIAE inh -8, TCR CD3 inh 3, HTRA1 inh 0, DAGLB inhibitor -2 and ABHD4 inh 5.
Screening COC(=O)C1=C(c2ccc(OC(F)(F)F)cc2)C[C@@H]2CC[C@H]1N2C(=O)NCc1ccco1 returned SIAE inh 7, TCR CD3 inh -3 and ABHD4 inh 12.
Screening COc1cc(C(=S)N2CCOCC2)cc(OC)c1OC(=O)Cc1ccccc1 returned SIAE inh 19*, TCR CD3 inh 7, HTRA1 inh -7, DAGLB inhibitor -2, ABHD4 inh -3 and SIAE confirm 5.
`CCN(CC)c1ccc(N=Cc2c(O)n(-c3cc(OC)ccc3OC)c(=O)[nH]c2=O)cc1` gave SIAE inh 25*, TCR CD3 inh 9, HTRA1 inh 46*, DAGLB inhibitor 3, ABHD4 inh 65*, HTRA1 inh conf 14, ABHD4 confirm 4 and SIAE confirm 5.
COc1cc(O)c(C(=O)O)c(-c2cc(O)c(O)cc2C)c1 was read as SIAE inh 13, TCR CD3 inh 11, HTRA1 inh 21, DAGLB inhibitor 1, ABHD4 inh 37* and ABHD4 confirm 33*.
`O=C(NCCN1CCC2(CC1)C(=O)NCN2c1ccccc1)c1ccc(F)cc1` gave SIAE inh 8, TCR CD3 inh -10 and ABHD4 inh 6.
For COC(=O)C1=C(c2ccc(OCc3ccccc3)cc2)C[C@@H]2CC[C@H]1N2C(=O)NCc1ccc(OC)cc1 the results were SIAE inh -9, TCR CD3 inh -2, HTRA1 inh -40, DAGLB inhibitor -11, ABHD4 inh 41* and ABHD4 confirm 43*.
NC(N)=N/N=C/c1ccc(N(c2ccccc2)c2ccccc2)cc1 was read as SIAE inh 22*, TCR CD3 inh -4, HTRA1 inh 46*, DAGLB inhibitor 6, ABHD4 inh 42*, HTRA1 inh conf 60*, ABHD4 confirm 71* and SIAE confirm 36*.
COP(=O)(OC)C(C)NC(=O)OCc1ccccc1 (centres undefined) was read as SIAE inh -4 and ABHD4 inh 11.
Screening OCC#CC[N+]1(CC#Cc2ccccc2)CCOCC1 returned SIAE inh 2, TCR CD3 inh 4, HTRA1 inh 2, DAGLB inhibitor 1 and ABHD4 inh -1.
`CCCCn1c(O)c(/C=N/N2CCOCC2)c(=O)[nH]c1=S` gave SIAE inh 19*, TCR CD3 inh 4, HTRA1 inh -3, DAGLB inhibitor -2, ABHD4 inh -1 and SIAE confirm 2.
For COC(=O)C1=C[C@H]([C@@H](C)[C@H](OC)c2ccccc2Br)[C@@H]2[C@H]1c1ccccc1N2C the results were SIAE inh 8 and ABHD4 inh 2.
